Activity calls are given as the source filed them.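 Rule for the calls, unless noted: active = viability at or under a set limit in both replicates, limit being median viability minus 3 SD (cut at about 48% in these data, passing the limit was not always enough); inconclusive = at or under the limit in just one replicate; inactive = at or above the limit in both replicates.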
Key:
[1] = reducers of endogenous Her2 protein level, primary screen, SKBR3 breast tumor cells, AlphaScreen, ATP viability (AID 461;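 active = Her2 level under about 52% in both replicate screens, with viability over 70% of control, limit read from the data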;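 for Her2 level: lower value means less Her2 protein in the cells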;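 for viability: percent of carrier control wells set as 100% viability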); conditions: 18-24 h, measured here: SKBR3 viability, ATP luminescence, at 10 µM
[2] = target: Receptor tyrosine-protein kinase erbB-2 (Homo sapiens) (UniProt P04626); test: as above; conditions: 18-24 h, at 10 µM, stronger effect = lower value
[3] = SK-BR-3 cell growth inhibitors, pilot screen, 24 h, human (AID 572;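 active = viability at or below 10% of carrier control in both of two separate runs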;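 note: compound exposure lasted between 18 and 24 h rather than exactly 24 h; 100% = carrier-treated control wells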); conditions: SK-BR-3 viability, CellTiter-Glo luminescence, at 10 µM, stronger effect = lower value
[4] = HUVEC growth inhibition – cell-based, human, primary screen (AID 575;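 active = viability at or below 30% in both replicate assays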;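 note: 100% = median of untreated cell wells with 0.1% DMSO on each plate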); conditions: HUVEC proliferation, CellTiter-Glo luminescence, 72 h; at 10 µM; stronger effect = lower value
Method in brief: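 Test system: HUVEC primary cells. Quantity: 1250 endothelial cells in each well. Dosing: single-point 10 µM, DMSO 0.1% final. Incubation: 72 h treatment at 37 °C. Measured by: CTG luminescence. Control set: DMSO cell controls and MePR drug controls. Plate: collagen-coated 384-well format.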

[5] = growth inhibitors of H69AR lung tumor, primary screen, human, duplicate replicates (AID 580); conditions: H69AR lung tumor cells viability, ATP luminescence, 72 h; at 10 µM; stronger effect = lower value;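 note: 100% = mean luminescence of untreated wells and 0% = no signal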
[6] = reversal of MRP1-mediated doxorubicin resistance, pilot screen, H69AR cells, doxorubicin co-treatment (AID 601;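 active = viability loss from added drug above about 55%, and viability with drug at most 40%, in both replicates, limit read from the data, passing the limit was not always enough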); conditions: CellTiter-Glo, 72 h, at 10 µM; for differential viability (reversal): stronger effect = higher value
[7] = 384-well plate pilot, post-Golgi transport modulator project, inhibition of yeast transport mutant growth (AID 636; in the data active = inhibition above about 31%); conditions: absorbance 615 nm, about 18 h, stronger effect = higher value
[8] = growth suppression of yeast trafficking mutant, preliminary HTS, modulators of trafficking downstream of Golgi apparatus project, 1536-format plate, OD 615 nm (AID 637; in the data active = inhibition above about 30%); conditions: yeast transport mutant growth, absorbance 615 nm, 18 h; stronger effect = higher value
[9] = H69AR cells + 2 uM doxorubicin, measured here: viability with 2 uM doxorubicin, stronger effect = lower value
[10] = H69AR cells, compound alone cytotoxicity

Receptor tyrosine-protein kinase erbB-2 (Homo sapiens), sequence (P04626 whole entry, looked up): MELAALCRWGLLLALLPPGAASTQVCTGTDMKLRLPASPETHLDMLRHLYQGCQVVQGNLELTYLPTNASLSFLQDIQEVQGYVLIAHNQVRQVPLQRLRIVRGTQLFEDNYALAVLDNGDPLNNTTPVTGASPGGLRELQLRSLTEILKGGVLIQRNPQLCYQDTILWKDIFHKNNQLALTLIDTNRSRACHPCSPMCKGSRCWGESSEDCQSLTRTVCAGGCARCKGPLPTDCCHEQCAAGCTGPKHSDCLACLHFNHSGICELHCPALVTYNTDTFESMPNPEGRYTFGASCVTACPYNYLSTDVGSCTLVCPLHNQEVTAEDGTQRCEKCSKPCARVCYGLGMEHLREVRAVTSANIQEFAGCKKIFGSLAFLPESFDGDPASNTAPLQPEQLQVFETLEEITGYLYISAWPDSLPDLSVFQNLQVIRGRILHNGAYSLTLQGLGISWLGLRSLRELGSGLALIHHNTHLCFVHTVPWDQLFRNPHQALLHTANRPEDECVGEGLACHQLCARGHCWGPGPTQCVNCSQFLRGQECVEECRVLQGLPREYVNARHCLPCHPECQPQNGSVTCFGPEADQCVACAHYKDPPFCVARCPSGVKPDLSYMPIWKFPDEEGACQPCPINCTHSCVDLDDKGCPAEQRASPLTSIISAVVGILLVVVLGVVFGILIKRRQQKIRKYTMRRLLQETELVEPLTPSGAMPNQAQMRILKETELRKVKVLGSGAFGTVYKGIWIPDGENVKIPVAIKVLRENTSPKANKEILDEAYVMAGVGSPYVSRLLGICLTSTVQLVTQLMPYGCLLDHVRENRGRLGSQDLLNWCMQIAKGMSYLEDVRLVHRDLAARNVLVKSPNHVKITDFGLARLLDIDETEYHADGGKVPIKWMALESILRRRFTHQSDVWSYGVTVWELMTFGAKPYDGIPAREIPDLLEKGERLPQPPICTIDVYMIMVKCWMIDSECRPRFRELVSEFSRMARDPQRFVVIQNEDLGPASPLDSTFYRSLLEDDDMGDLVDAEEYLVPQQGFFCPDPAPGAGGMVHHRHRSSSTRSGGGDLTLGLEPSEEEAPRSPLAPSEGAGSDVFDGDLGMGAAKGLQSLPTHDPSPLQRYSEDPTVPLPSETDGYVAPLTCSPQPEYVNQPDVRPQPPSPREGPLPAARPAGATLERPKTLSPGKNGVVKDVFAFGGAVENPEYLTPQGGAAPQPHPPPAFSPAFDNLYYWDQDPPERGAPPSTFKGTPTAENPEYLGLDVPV

SMILES	viability [1] [%]	Her2 level [2]	viability [3]	viability [4]	viability [5]	differential viability (reversal) ([6]; H69AR cells + 2 uM doxorubicin)	viability [6, 9] [%]	viability [6, 10] [%]	inhibition [7]	inhibition [8]
O=C(NCc1ccc2c(c1)OCO2)c1ccc(NS(=O)(=O)c2ccc3c(c2)OCCO3)cc1	102	84.5% (inactive)	102% (inactive)	85.2% (inactive)	106% (inactive)	15.4% (inactive)	90.9	106	-8.11% (inactive)	-3.65% (inactive)
Cc1ccc(C2CC(c3cccc(Br)c3)Nc3nnnn32)cc1 (stereo not given)	92.5	79.5% (inactive)	92.5% (inactive)	56.7% (inactive)	91.7% (inactive)	6.65% (inactive)	85	91.7	-2.11% (inactive)	0.16% (inactive)
Cc1ccccc1OCc1nnc(SCC(=O)NCc2ccccc2)n1C	96	84.5% (inactive)	96% (inactive)	88.4% (inactive)	104% (inactive)	8.75% (inactive)	95.2	104	-4.66% (inactive)	-3.02% (inactive)
CCCCC(CC)C(=O)Nc1ccccc1C#N (stereo not given)	96	95% (inactive)	96% (inactive)	98.6% (inactive)	89.1% (inactive)	8.93% (inactive)	80.1	89.1	-4.34% (inactive)	4.29% (inactive)
CCOc1cc(NC(=O)c2ccco2)c(OCC)cc1NC(=O)COc1ccccc1C	67	77.5% (inactive)	67% (inactive)	60.9% (inactive)	7.87% (active)	-4.53% (inactive)	12.4	7.87	-5.6% (inactive)	-6.19% (inactive)
O=C(Cn1c(C(=O)NCC2CCCO2)cc2sccc21)c1ccccc1 (stereo not given)	94.5	100% (inactive)	94.5% (inactive)	101% (inactive)	90.3% (inactive)	7.12% (inactive)	83.2	90.3	-1.56% (inactive)	-5.56% (inactive)
O=C1c2ccccc2C(Nc2ccc3c(c2)OCCO3)N1Cc1ccco1 (stereo not given)	106	112% (inactive)	106% (inactive)	87.7% (inactive)	80.7% (inactive)	-22.6% (inactive)	103	80.7	4.23% (inactive)	-1.5% (inactive)
CCOP(=O)(c1ccc(N(C)C)cc1)C(O)c1c(Cl)cccc1Cl (stereo not given)	83	87.5% (inactive)	83% (inactive)	97.4% (inactive)	90.1% (inactive)	0.49% (inactive)	89.6	90.1	-1.6% (inactive)	-2.58% (inactive)
CCN(CC)c1nc2cc(OC)ccc2cc1C#N	104	80.5% (inactive)	104% (inactive)	86.1% (inactive)	68.2% (inactive)	-14.1% (inactive)	82.3	68.2	-2.86% (inactive)	-5.24% (inactive)
COc1ccc(C2C(C(C)=O)=C(O)C(=O)N2C)c(OC)c1 (stereo not given)	102	104% (inactive)	102% (inactive)	109% (inactive)	114% (inactive)	22.1% (inactive)	91.7	114	1.3% (inactive)	-0.83% (inactive)
O=S(=O)(c1ccc(S(=O)(=O)N(Cc2ccco2)Cc2ccccc2Cl)cc1)N1CCCC1	96	74.5% (inactive)	96% (inactive)	79% (inactive)	76.6% (inactive)	12.4% (inactive)	64.2	76.6	-5.54% (inactive)	8.1% (inactive)
CC(=O)n1nc(-c2ccco2)nc1SCc1ccccc1	77	103% (inactive)	77% (inactive)	97.2% (inactive)	98.7% (inactive)	14.9% (inactive)	83.8	98.7	1.54% (inactive)	0% (inactive)
CC1Cc2ccccc2N1C(=O)COC(=O)Cn1nnc(-c2ccccc2)n1 (stereo not given)	110	92.5% (inactive)	110% (inactive)	88.5% (inactive)	81% (inactive)	7.38% (inactive)	73.6	81	-5.27% (inactive)	3.65% (inactive)
CCOC(=O)N1CCN(CC(=O)Nc2c(C(=O)OC)[nH]c3cccc(Cl)c23)CC1	102	97.5% (inactive)	102% (inactive)	91.9% (inactive)	86.6% (inactive)	-1.14% (inactive)	87.8	86.6	-6.08% (inactive)	8.5% (inactive)
COCCn1nnnc1C(c1cc2cc(C)cc(C)c2[nH]c1=O)N1CCN(c2ccccc2F)CC1 (stereo not given)	102	81.5% (inactive)	102% (inactive)	78.4% (inactive)	80.9% (inactive)	-5.39% (inactive)	86.3	80.9	-4% (inactive)	1.8% (inactive)
Cn1cccc1Cc1nnc(SCC(N)=O)n1-c1ccc(F)cc1	88	94.5% (inactive)	88% (inactive)	98.5% (inactive)	99.8% (inactive)	12.2% (inactive)	87.6	99.8	-1.28% (inactive)	1.33% (inactive)
CCOc1ccc(C2C(C(=O)OC)=CN(CCOC)C=C2C(=O)OC)cc1	106	109% (inactive)	106% (inactive)	90% (inactive)	97.3% (inactive)	-1.94% (inactive)	99.2	97.3	0.64% (inactive)	-1.33% (inactive)
CN(C(=O)c1ccncc1)C1CC(C)(C)N(O)C(C)(C)C1	124	96.5% (inactive)	124% (inactive)	87.7% (inactive)	92.3% (inactive)	-1.93% (inactive)	94.2	92.3	-7.11% (inactive)	-6.36% (inactive)
CCC(=O)N/C(N)=N/c1nc(C)c2cc(OC)ccc2n1	131	67.5% (inactive)	131% (inactive)	59.5% (inactive)	80.7% (inactive)	-8.64% (inactive)	89.3	80.7	-0.13% (inactive)	-5.74% (inactive)
COc1ccc(CCNc2oc(-c3ccco3)nc2C#N)cc1	95	81.5% (inactive)	95% (inactive)	96.7% (inactive)	94.6% (inactive)	-3.7% (inactive)	98.3	94.6	-3.07% (inactive)	3.93% (inactive)
CC(=O)Nc1ccc(NC(=O)c2cc(C)nn2-c2ccccc2)cc1	84	116% (inactive)	84% (inactive)	89.5% (inactive)	108% (inactive)	12.7% (inactive)	95.5	108	2.53% (inactive)	-7.9% (inactive)
COc1ccccc1N(C)S(=O)(=O)c1ccc(C(=O)NC2=NCCS2)cc1	104	95% (inactive)	104% (inactive)	85.8% (inactive)	96.2% (inactive)	-3.23% (inactive)	99.5	96.2	0% (inactive)	-5.4% (inactive)
FC(F)(F)C(F)(F)C(F)(F)c1nnc2ccc(N3CCOCC3)nn12	97.5	118% (inactive)	97.5% (inactive)	84.8% (inactive)	83.7% (inactive)	-0.265% (inactive)	83.9	83.7	4.21% (inactive)	7.94% (inactive)
Cc1n[nH]c(C)c1S(=O)(=O)Nc1ccc2c(c1)OCCO2	93	98.5% (inactive)	93% (inactive)	104% (inactive)	104% (inactive)	14.9% (inactive)	89.3	104	-3.42% (inactive)	-4.29% (inactive)
COC1CCCCC1NS(=O)(=O)c1ccccc1 (stereo not given)	106	96.5% (inactive)	106% (inactive)	97.8% (inactive)	97.7% (inactive)	1.47% (inactive)	96.2	97.7	-3.59% (inactive)	3.17% (inactive)
Cn1c(=O)[nH]c(=O)c2c1nc(NCCCn1ccnc1)n2Cc1ccccc1	89	108% (inactive)	89% (inactive)	97.9% (inactive)	95.8% (inactive)	4.16% (inactive)	91.7	95.8	-1.47% (inactive)	-3.44% (inactive)
CN(Cc1ccccc1)Cc1nc2c([nH]1)c(=O)[nH]c(=O)n2C	92	90.5% (inactive)	92% (inactive)	79.2% (inactive)	90.9% (inactive)	8.36% (inactive)	82.6	90.9	-3.6% (inactive)	-1.31% (inactive)
Cc1nn(-c2ccccc2)c2c1C(=O)NC(=O)C(C)(C)C2	96.5	88.5% (inactive)	96.5% (inactive)	105% (inactive)	97.3% (inactive)	16.2% (inactive)	81.1	97.3	-4.08% (inactive)	-1.27% (inactive)
COc1ccc(S(=O)(=O)NC2CCCCC2)c(C)c1C	104	91% (inactive)	104% (inactive)	90% (inactive)	96.3% (inactive)	8.58% (inactive)	87.7	96.3	-2.89% (inactive)	-2.9% (inactive)

— PubChem BioAssay
